# Results reported in ChEMBL document CHEMBL1158511, “Tricyclic dihydroquinazolinones as novel 5-HT2C selective and orally efficacious anti-obesity agents” (Bioorg Med Chem Lett, 2010).
# Legend:
# [1] = target: T1, 5-hydroxytryptamine receptor 2A (Homo sapiens, UniProt P28223); test: Intrinsic activity at human recombinant 5HT2A receptor expressed in HEK293E cells by FLIPR assay at 3 uM relative to control; type: cell-based
# Method in brief: (§1)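 FLIPR calcium mobilization in HEK293E cells expressing the human receptor. Intrinsic activity is expressed relative to activation by 3 µM serotonin, defined as 1.0. Values are means of ≥2 independent 12-point dose-response curves.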
# [2] = target: T1, 5-hydroxytryptamine receptor 2A; test: Agonist activity at human recombinant 5HT2A receptor expressed in HEK293E cells by FLIPR assay; type: functional, cell-based
# Method in brief: (§2)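 Calcium mobilization measured by FLIPR in HEK293E cells expressing human 5-HT2A, 5-HT2B or 5-HT2C receptor. Values are means of ≥2 independent 12-point dose-response curves (n ≥4 where SD is given). mCPP is the positive control.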
# [3] = target: T2, 5-hydroxytryptamine receptor 2C (Homo sapiens) (UniProt P28335); test: Intrinsic activity at human recombinant 5HT2C receptor at 3 uM expressed in HEK293E cells by FLIPR assay relative to control; type: cell-based; method in brief: as §1
# T2 sequence (whole entry): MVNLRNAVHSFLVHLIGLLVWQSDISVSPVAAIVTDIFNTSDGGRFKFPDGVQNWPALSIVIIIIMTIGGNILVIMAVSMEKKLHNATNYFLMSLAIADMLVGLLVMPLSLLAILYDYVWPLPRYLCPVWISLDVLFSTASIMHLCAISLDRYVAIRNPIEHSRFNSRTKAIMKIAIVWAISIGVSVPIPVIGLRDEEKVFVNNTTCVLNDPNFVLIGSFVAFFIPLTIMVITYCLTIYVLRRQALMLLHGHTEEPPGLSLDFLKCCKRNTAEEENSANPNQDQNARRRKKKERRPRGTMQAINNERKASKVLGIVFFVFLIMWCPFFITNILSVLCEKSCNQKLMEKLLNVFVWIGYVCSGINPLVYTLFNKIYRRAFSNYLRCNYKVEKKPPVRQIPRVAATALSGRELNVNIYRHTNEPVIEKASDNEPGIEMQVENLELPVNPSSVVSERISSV
# [4] = target: T1, 5-hydroxytryptamine receptor 2A; test: Displacement of [125I]DOI from human recombinant 5HT2A receptor expressed in HEK293E cells; type: cell-based
# Method in brief: (§3)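 Radioligand binding with [125I]DOI at the human 5-HT2C or 5-HT2A receptor. Ki is the mean of ≥2 independent 12-point dose-response curves (n ≥4 where SD is given).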
# [5] = target: T3, 5-hydroxytryptamine receptor 2C (Homo sapiens, UniProt P28335); test: Agonist activity at human recombinant 5HT2C receptor expressed in HEK293E cells by FLIPR assay; type: functional, cell-based; method in brief: as §2
# T3 sequence (P28335 whole entry): T2 sequence (whole entry)
# [6] = target: T3, 5-hydroxytryptamine receptor 2C; test: Displacement of [125I]DOI from human recombinant 5HT2C receptor expressed in HEK293E cells; type: cell-based; method in brief: as §3
# [7] = target: T4, 5-hydroxytryptamine receptor 2B (Homo sapiens, UniProt P41595); test: Displacement of [3H]LSD from human recombinant 5HT2B receptor expressed in HEK293E cells
# [8] = target: T4, 5-hydroxytryptamine receptor 2B; test: Intrinsic activity at human recombinant 5HT2B receptor expressed in HEK293E cells by FLIPR assay at 3 uM relative to control; type: cell-based; method in brief: as §1
# [9] = target: 5-hydroxytryptamine receptor 2B (Rattus norvegicus) (UniProt P30994); test: Intrinsic activity at 5HT2B receptor in rat fundus at 10 uM relative to control
# [10] = target: T4, 5-hydroxytryptamine receptor 2B; test: Agonist activity at human recombinant 5HT2B receptor expressed in HEK293E cells by FLIPR assay; type: functional, cell-based; method in brief: as §2
# [11] = species: Rattus norvegicus; test: Antiobesity activity in Sprague-Dawley rat assessed as reduction of food intake after 20 hrs; type: functional, organism-based
# [12] = test system: Rattus norvegicus; test: Antiobesity activity in Sprague-Dawley rat assessed as reduction of body weight at 30 mg/kg, po after 4 days; type: functional; design: scale not given: the % may be the effect or the level left
# Method in brief: (§4)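 Male Sprague–Dawley rats, about 240 g (n = 8), were dosed orally once daily for 4 days with compound or vehicle (14% propylene glycol, 1% tween, 85% water, v/v/v). Body weight, food and water intake were measured daily and compared with vehicle.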
# [13] = test system: Rattus norvegicus; test: Antiobesity activity in Sprague-Dawley rat assessed as reduction of food intake at 10 mg/kg, po after 20 hrs; type: functional; design: scale not given: the % may be the effect or the level left
# [14] = test system: Rattus norvegicus; test: Antiobesity activity in Sprague-Dawley rat assessed as reduction of caloric intake at 30 mg/kg, po after 4 days; type: functional; design: scale not given: the % may be the effect or the level left; method in brief: as §4
# [15] = test system: Rattus norvegicus; test: Antiobesity activity in Sprague-Dawley rat assessed as reduction of food intake at 30 mg/kg, po after 20 hrs; type: functional; design: scale not given: the % may be the effect or the level left
# Method in brief: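 Male Sprague–Dawley rats (n = 6) are dosed orally 60 min before dark-cycle onset. Vehicle is 14% propylene glycol, 1% tween, 85% water (v/v/v). Food pellet consumption over 20 h is compared with vehicle-treated animals as percent reduction. Water intake and locomotor activity are recorded at the same time.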
# [16] = AUC in Sprague-Dawley rat at 10 mg/kg, po after 8 hrs; type: ADME, organism-based; design: time < 8 hr, dose 10 mg/kg, route oral; conditions: plasma
# Method in brief: (§5)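 Male Sprague–Dawley rats given a single oral dose, 2 animals per value. AUC is taken over 0–8 h. Plasma and total brain levels are measured at 8 h post dose.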
# [17] = Plasma concentration in Sprague-Dawley rat at 10 mg/kg, po after 8 hrs; type: ADME, organism-based; design: dose 10 mg/kg, route oral; method in brief: as §5
# [18] = test system: Brain; test: Drug level in Sprague-Dawley rat brain at 10 mg/kg, po after 8 hrs; type: ADME, organism-based; design: dose 10 mg/kg, route oral; conditions: in vivo; method in brief: as §5
# [19] = Tmax in Sprague-Dawley rat at 10 mg/kg, po; type: ADME, organism-based; design: dose 10 mg/kg, route oral; conditions: in vivo
# Method in brief: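 Male Sprague–Dawley rats were dosed po only at 1 or 10 mpk. Values are means of 2 animals. AUC was collected over 4 h. Plasma and total brain levels were taken at 4 h post dose.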
# T1 sequence (P28223 whole entry): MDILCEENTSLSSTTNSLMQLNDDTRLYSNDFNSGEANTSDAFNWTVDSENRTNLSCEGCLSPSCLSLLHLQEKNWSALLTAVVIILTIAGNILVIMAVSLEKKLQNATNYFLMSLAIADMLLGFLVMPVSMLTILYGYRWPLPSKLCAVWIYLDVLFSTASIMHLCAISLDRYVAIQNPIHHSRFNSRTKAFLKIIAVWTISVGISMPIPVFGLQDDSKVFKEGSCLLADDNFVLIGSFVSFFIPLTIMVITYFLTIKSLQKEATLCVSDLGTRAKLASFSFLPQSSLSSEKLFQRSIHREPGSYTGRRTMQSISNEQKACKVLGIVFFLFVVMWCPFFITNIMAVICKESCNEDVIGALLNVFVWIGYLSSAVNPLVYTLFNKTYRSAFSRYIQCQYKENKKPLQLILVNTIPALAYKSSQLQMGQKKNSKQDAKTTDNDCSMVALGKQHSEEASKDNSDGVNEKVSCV
# T4 sequence (P41595 whole entry): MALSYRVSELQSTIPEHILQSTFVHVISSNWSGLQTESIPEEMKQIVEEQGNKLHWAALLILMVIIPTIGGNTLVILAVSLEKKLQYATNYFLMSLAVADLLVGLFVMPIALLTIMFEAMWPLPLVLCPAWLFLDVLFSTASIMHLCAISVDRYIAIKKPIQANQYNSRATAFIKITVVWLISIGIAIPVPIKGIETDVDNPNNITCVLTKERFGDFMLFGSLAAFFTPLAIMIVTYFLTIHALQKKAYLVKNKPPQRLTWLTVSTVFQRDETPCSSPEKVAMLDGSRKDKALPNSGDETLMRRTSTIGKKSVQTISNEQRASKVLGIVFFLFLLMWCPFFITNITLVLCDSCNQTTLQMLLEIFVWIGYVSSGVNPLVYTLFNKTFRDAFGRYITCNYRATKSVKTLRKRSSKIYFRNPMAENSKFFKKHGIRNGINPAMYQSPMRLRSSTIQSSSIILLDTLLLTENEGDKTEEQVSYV
# 5-hydroxytryptamine receptor 2B (Rattus norvegicus), sequence (P30994 whole entry, looked up): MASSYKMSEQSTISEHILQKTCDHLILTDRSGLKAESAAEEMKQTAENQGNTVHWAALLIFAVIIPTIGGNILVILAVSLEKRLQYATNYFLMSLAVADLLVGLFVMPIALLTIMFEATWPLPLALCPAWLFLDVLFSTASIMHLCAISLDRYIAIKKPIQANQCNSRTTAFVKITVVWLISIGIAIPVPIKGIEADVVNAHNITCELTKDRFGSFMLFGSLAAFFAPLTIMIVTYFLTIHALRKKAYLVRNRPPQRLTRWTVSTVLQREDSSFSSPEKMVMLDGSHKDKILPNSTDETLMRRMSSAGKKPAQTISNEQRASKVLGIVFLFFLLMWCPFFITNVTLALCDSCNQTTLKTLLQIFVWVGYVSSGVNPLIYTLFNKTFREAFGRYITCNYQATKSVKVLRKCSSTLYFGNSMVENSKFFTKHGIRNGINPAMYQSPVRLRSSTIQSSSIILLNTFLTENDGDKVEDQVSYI
Compound,Intrinsic activity [1],EC50 [2],Intrinsic activity [3],Ki [4],EC50 [5],Ki [6],Ki [7],Intrinsic activity [8],EC50 [10],other results
Cc1cccc2c1N1CCNCC1NC2=O (configuration not stated),0,> 10000 nM,0.4,> 10000 nM,4200 nM,6150 nM,2390 nM,,,
Cc1cccc2c1C(=O)NC1CCNCCN21 (configuration not stated),1,70 nM,1,141 nM,2 nM,2.9 nM,10 nM,0.44,61 nM,Intrinsic activity [9]: 0.2
O=C1NC2CNCCN2c2c(Cl)cccc21 (configuration not stated),,,0,> 10000 nM,> 10000 nM,> 10000 nM,> 10000 nM,,,
O=C1NC2CNCCN2c2cccc(Cl)c21 (configuration not stated),0,> 10000 nM,0.8,334 nM,43 nM,223 nM,18 nM,0,> 10000 nM,
Clc1cccc(N2CCNCC2)c1,0.3,,1,,,,,0.4,,
O=C1NC2CNCCCN2c2cccc(Cl)c21 (racemic),,,,13600 nM,,1550 nM,734 nM,,,
"O=C1NC2CNCCN2c2ccccc21 (single isomer, unassigned)",,,0.96,1980 nM,137 nM,1940 nM,137 nM,,,
"Cc1ccc2c(c1)C(=O)NC1CNCCN21 (single isomer, unassigned)",0.34,> 705 nM,1,1220 nM,133 nM,998 nM,61 nM,0,> 10000 nM,
"Cc1ccc2c(c1)N1CCNCC1NC2=O (single isomer, unassigned)",0.26,> 1000 nM,1,600 nM,34 nM,479 nM,280 nM,0,> 10000 nM,
"O=C1NC2CNCCN2c2cccc(C(F)(F)F)c21 (single isomer, unassigned)",,,0.93,184 nM,92 nM,153 nM,13 nM,,> 10000 nM,
"O=C1NC2CNCCN2c2ccc(Cl)cc21 (single isomer, unassigned)",,,0.97,397 nM,110 nM,757 nM,72 nM,,,
"O=C1NC2CCNCCN2c2cccc(Cl)c21 (single isomer, unassigned)",0.8,130 nM,1,168 nM,1.8 nM,9 nM,23 nM,0.5,46 nM,
"O=C1NC2CCNCCN2c2ccccc21 (single isomer, unassigned)",1,248 nM,0.8,269 nM,16 nM,49 nM,67 nM,0.6,101 nM,
"Cc1cccc2c1C(=O)NC1CNCCN21 (single isomer, unassigned; (+))",0,,1,,,,,0,,Activity [11]: Dose-dependent effect
Cc1ccc2c(c1)N1CCNCCC1NC2=O (stereo in doubt; (+)-3c) [listing 1 of 2 here],,952 nM,,364 nM,6.6 nM,6.5 nM,41 nM,,> 10000 nM,Activity [12]: 2.7%; Activity [13]: 18%; Activity [14]: 19%; Activity [15]: 25%; AUC at 8 h [16]: 9.24 µM·h; concentration at 8 h [17]: 714 nM; Drug uptake [18]: 108 nmol/kg; Tmax [19]: 1.5 h
Cc1ccc2c(c1)N1CCNCCC1NC2=O (stereo in doubt; (+)-3c) [listing 2 of 2 here],0.28,,1.1,,,,,0,,
Cc1cccc2c1C(=O)NC1CNCCN21 (stereo in doubt; (-)-2a) [listing 1 of 2 here],,,,4480 nM,989 nM,2080 nM,206 nM,,,
Cc1cccc2c1C(=O)NC1CNCCN21 (stereo in doubt; (-)-2a) [listing 2 of 2 here],,,0.9,,,,,,,
Cc1ccc2c(c1)N1CCNCCC1NC2=O (stereo in doubt; (-)-3c) [listing 1 of 2 here],,> 10000 nM,,454 nM,92 nM,60 nM,51 nM,,,
Cc1ccc2c(c1)N1CCNCCC1NC2=O (stereo in doubt; (-)-3c) [listing 2 of 2 here],0.11,,0.66,,,,,,,
